Experimental data from ChEMBL document CHEMBL4689842, “EUbOPEN Chemogenomics Library wave 1” (2021).

Tests used:
Type in all cases: toxicity, cell-based
[1] = system: HEK-293T; experiment: Incucyte cell viability with HEK293T; conditions: human, 10 µM, compound concentration 10 uM; further: filed as whole numbers so only -1 and 0 and 1 occur
[2] = system: U2OS; experiment: Incucyte cell viability with U2OS; conditions: human, 10 µM, compound concentration 10 uM; further: filed as whole numbers so only -1 and 0 and 1 occur
[3] = system: Fibroblast; experiment: Multiplex assay against human fibroblast
Outline: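 Live cells carried four stains from seeding: Hoechst33342, BioTracker Green Microtubule Cytoskeleton Dye, MitoTracker Red and Annexin V Alexa Fluor 680. They were imaged on a CQ1 microscope at 37°C and 5% CO2 after compound addition. Using CellPathfinder machine-learning gating, cells were split into Hoechst high-intensity objects or normal cells, normal cells into healthy, pyknosed or fragmented nuclei, and pyknosed cells into mitotic or apoptotic; tubulin, mitochondrial-mass and membrane-permeability phenotypes are per cents of healthy-nucleus cells.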

[4] = system: Fibroblast; experiment: Incucyte cell viability with human fibroblast; conditions: 10 µM, compound concentration 10 uM; further: filed as whole numbers so only -1 and 0 and 1 occur
[5] = 6 h, replicate number 1, timepoint 6 hours
[6] = 12 h, replicate number 1, timepoint 12 hours
[7] = 18 h, replicate number 1, timepoint 18 hours
[8] = 24 h, replicate number 1, timepoint 24 hours
[9] = 12 h, 1 µM, compound concentration 1 uM, replicate 1
[10] = 12 h, 1 µM, compound concentration 1 uM, replicate 2
[11] = 12 h, 10 µM, compound concentration 10 uM, replicate 1
[12] = 12 h, 10 µM, compound concentration 10 uM, replicate 2
[13] = 24 h, 1 µM, compound concentration 1 uM, replicate 1
[14] = 24 h, 1 µM, compound concentration 1 uM, replicate 2
[15] = 24 h, 10 µM, compound concentration 10 uM, replicate 1
[16] = 24 h, 10 µM, compound concentration 10 uM, replicate 2
[17] = 48 h, 1 µM, compound concentration 1 uM, replicate 1
[18] = 48 h, 1 µM, compound concentration 1 uM, replicate 2
[19] = 48 h, 10 µM, compound concentration 10 uM, replicate 1
[20] = 48 h, 10 µM, compound concentration 10 uM, replicate 2

CCCCCNC(=N)N/N=C/c1c[nH]c2ccc(OC)cc12.O=C(O)/C=C\C(=O)O [TEGASEROD MALEATE]
Growth Rate ([1]; 0 h, replicate number 2, timepoint 0 hours): 1
Growth Rate [1, 5]: 0
Growth Rate [1, 6]: 0
Growth Rate [1, 7]: 0
Growth Rate [1, 8]: 0
Growth Rate [2, 5]: 0
Growth Rate [2, 6]: 0
Growth Rate [2, 7]: 0
Growth Rate [2, 8]: 0
Population Apoptotic (%) [3, 9]: 65%
Population Fragmented Nuclei (%) [3, 9]: 25%
Population Healthy Nuclei (%) [3, 9]: 47%
Population Hoechst High Intensity Objects (%) [3, 9]: 8%
Population Membrane Permeable-Phenotype (%) [3, 9]: 10%
Population Mitochondria Different-Phenotype (%) [3, 9]: 0%
Population Mitotic Cells (%) [3, 9]: 34%
Population Normal (%) [3, 9]: 91%
Population Pyknosed Nuclei (%) [3, 9]: 27%
Population Tubulin-Different-Phenotype (%) [3, 9]: 22%
Total Cell Count [3, 9]: 114
Population Apoptotic (%) [3, 10]: 20%
Population Fragmented Nuclei (%) [3, 10]: 12%
Population Healthy Nuclei (%) [3, 10]: 79%
Population Hoechst High Intensity Objects (%) [3, 10]: 3%
Population Membrane Permeable-Phenotype (%) [3, 10]: 4%
Population Mitochondria Different-Phenotype (%) [3, 10]: 22%
Population Mitotic Cells (%) [3, 10]: 80%
Population Normal (%) [3, 10]: 96%
Population Pyknosed Nuclei (%) [3, 10]: 8%
Population Tubulin-Different-Phenotype (%) [3, 10]: 14%
Total Cell Count [3, 10]: 74
Population Apoptotic (%) [3, 11]: 50%
Population Fragmented Nuclei (%) [3, 11]: 34%
Population Healthy Nuclei (%) [3, 11]: 12%
Population Hoechst High Intensity Objects (%) [3, 11]: 20%
Population Membrane Permeable-Phenotype (%) [3, 11]: 6%
Population Mitochondria Different-Phenotype (%) [3, 11]: 50%
Population Mitotic Cells (%) [3, 11]: 49%
Population Normal (%) [3, 11]: 80%
Population Pyknosed Nuclei (%) [3, 11]: 52%
Population Tubulin-Different-Phenotype (%) [3, 11]: 62%
Total Cell Count [3, 11]: 155
Population Apoptotic (%) [3, 12]: 100%
Population Fragmented Nuclei (%) [3, 12]: 22%
Population Healthy Nuclei (%) [3, 12]: 3%
Population Hoechst High Intensity Objects (%) [3, 12]: 35%
Population Membrane Permeable-Phenotype (%) [3, 12]: 100%
Population Mitochondria Different-Phenotype (%) [3, 12]: 100%
Population Mitotic Cells (%) [3, 12]: 0%
Population Normal (%) [3, 12]: 64%
Population Pyknosed Nuclei (%) [3, 12]: 73%
Population Tubulin-Different-Phenotype (%) [3, 12]: 100%
Total Cell Count [3, 12]: 64
Population Apoptotic (%) [3, 13]: 52%
Population Fragmented Nuclei (%) [3, 13]: 24%
Population Healthy Nuclei (%) [3, 13]: 56%
Population Hoechst High Intensity Objects (%) [3, 13]: 10%
Population Membrane Permeable-Phenotype (%) [3, 13]: 15%
Population Mitochondria Different-Phenotype (%) [3, 13]: 1%
Population Mitotic Cells (%) [3, 13]: 47%
Population Normal (%) [3, 13]: 90%
Population Pyknosed Nuclei (%) [3, 13]: 18%
Population Tubulin-Different-Phenotype (%) [3, 13]: 35%
Total Cell Count [3, 13]: 100
Population Apoptotic (%) [3, 14]: 87%
Population Fragmented Nuclei (%) [3, 14]: 10%
Population Healthy Nuclei (%) [3, 14]: 77%
Population Hoechst High Intensity Objects (%) [3, 14]: 5%
Population Membrane Permeable-Phenotype (%) [3, 14]: 5%
Population Mitochondria Different-Phenotype (%) [3, 14]: 21%
Population Mitotic Cells (%) [3, 14]: 12%
Population Normal (%) [3, 14]: 94%
Population Pyknosed Nuclei (%) [3, 14]: 12%
Population Tubulin-Different-Phenotype (%) [3, 14]: 7%
Total Cell Count [3, 14]: 89
Population Apoptotic (%) [3, 15]: 74%
Population Fragmented Nuclei (%) [3, 15]: 39%
Population Healthy Nuclei (%) [3, 15]: 7%
Population Hoechst High Intensity Objects (%) [3, 15]: 18%
Population Membrane Permeable-Phenotype (%) [3, 15]: 12%
Population Mitochondria Different-Phenotype (%) [3, 15]: 37%
Population Mitotic Cells (%) [3, 15]: 25%
Population Normal (%) [3, 15]: 81%
Population Pyknosed Nuclei (%) [3, 15]: 53%
Population Tubulin-Different-Phenotype (%) [3, 15]: 75%
Total Cell Count [3, 15]: 133
Population Apoptotic (%) [3, 16]: 100%
Population Fragmented Nuclei (%) [3, 16]: 44%
Population Healthy Nuclei (%) [3, 16]: 26%
Population Hoechst High Intensity Objects (%) [3, 16]: 39%
Population Membrane Permeable-Phenotype (%) [3, 16]: 100%
Population Mitochondria Different-Phenotype (%) [3, 16]: 100%
Population Mitotic Cells (%) [3, 16]: 0%
Population Normal (%) [3, 16]: 60%
Population Pyknosed Nuclei (%) [3, 16]: 28%
Population Tubulin-Different-Phenotype (%) [3, 16]: 100%
Total Cell Count [3, 16]: 70
Population Apoptotic (%) [3, 17]: 50%
Population Fragmented Nuclei (%) [3, 17]: 37%
Population Healthy Nuclei (%) [3, 17]: 58%
Population Hoechst High Intensity Objects (%) [3, 17]: 15%
Population Membrane Permeable-Phenotype (%) [3, 17]: 10%
Population Mitochondria Different-Phenotype (%) [3, 17]: 1%
Population Mitotic Cells (%) [3, 17]: 50%
Population Normal (%) [3, 17]: 84%
Population Pyknosed Nuclei (%) [3, 17]: 4%
Population Tubulin-Different-Phenotype (%) [3, 17]: 24%
Total Cell Count [3, 17]: 115
Population Apoptotic (%) [3, 18]: 66%
Population Fragmented Nuclei (%) [3, 18]: 23%
Population Healthy Nuclei (%) [3, 18]: 72%
Population Hoechst High Intensity Objects (%) [3, 18]: 18%
Population Membrane Permeable-Phenotype (%) [3, 18]: 12%
Population Mitochondria Different-Phenotype (%) [3, 18]: 3%
Population Mitotic Cells (%) [3, 18]: 33%
Population Normal (%) [3, 18]: 81%
Population Pyknosed Nuclei (%) [3, 18]: 3%
Population Tubulin-Different-Phenotype (%) [3, 18]: 44%
Total Cell Count [3, 18]: 94
Population Apoptotic (%) [3, 19]: 76%
Population Fragmented Nuclei (%) [3, 19]: 48%
Population Healthy Nuclei (%) [3, 19]: 20%
Population Hoechst High Intensity Objects (%) [3, 19]: 33%
Population Membrane Permeable-Phenotype (%) [3, 19]: 17%
Population Mitochondria Different-Phenotype (%) [3, 19]: 23%
Population Mitotic Cells (%) [3, 19]: 23%
Population Normal (%) [3, 19]: 66%
Population Pyknosed Nuclei (%) [3, 19]: 30%
Population Tubulin-Different-Phenotype (%) [3, 19]: 64%
Total Cell Count [3, 19]: 127
Population Apoptotic (%) [3, 20]: 85%
Population Fragmented Nuclei (%) [3, 20]: 52%
Population Healthy Nuclei (%) [3, 20]: 15%
Population Hoechst High Intensity Objects (%) [3, 20]: 45%
Population Membrane Permeable-Phenotype (%) [3, 20]: 30%
Population Mitochondria Different-Phenotype (%) [3, 20]: 50%
Population Mitotic Cells (%) [3, 20]: 15%
Population Normal (%) [3, 20]: 54%
Population Pyknosed Nuclei (%) [3, 20]: 31%
Population Tubulin-Different-Phenotype (%) [3, 20]: 80%
Total Cell Count [3, 20]: 115
Growth Rate [4, 5]: 0
Growth Rate [4, 6]: 0
Growth Rate [4, 7]: 0
Growth Rate [4, 8]: 0
